Laboratory results taken from ChEMBL document CHEMBL1124613, “Synthesis, tubulin binding, antineoplastic evaluation, and structure-activity relationship of oncodazole analogues” (J Med Chem, 1989).

Key:
[1] = test system: B16; assay: Inhibition B16 melanoma cell monolayer proliferation; type: functional, cell-based; conditions: Mus musculus
Method in brief: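 Mouse B16 melanoma cells grown as monolayers with continuous 72-h exposure to compound. IC50 is the concentration that inhibits proliferation by 50%.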

[2] = test system: Mus musculus; assay: In vivo Maximum tolerated dose in syngeneic B6D2F1 female mice bearing ip implanted P388 leukemia.; type: functional
Method in brief: (§1)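 Female B6D2F1 mice given ip implants of 10⁶ P388 leukemia cells. Drug given ip on days 1-5 after implantation at 320-20 mg/kg per day; maximally tolerated dose reported in mg/kg per day. Percent increase in lifespan taken at that dose from median survival time versus untreated controls. Under 25% increase counts as negative.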

[3] = test system: Mus musculus; assay: In vivo percent increase in life span at Maximum tolerated dose in syngeneic B6D2F1 female mice bearing ip implanted P388 leukemia; Negative; type: functional; method in brief: as §1
[4] = test system: Mus musculus; assay: In vivo percent increase in life span at Maximum tolerated dose in syngeneic B6D2F1 female mice bearing ip implanted P388 leukemia.; type: functional; method in brief: as §1
[5] = test system: Mus musculus; assay: Compound was tested in vivo for percent increase in life span at Maximum tolerated dose in syngeneic B6D2F1 female mice bearing intraperitoneally implanted P388 leukemia (exp 2); type: functional; method in brief: as §1
[6] = target: Tubulin alpha chain (Sus scrofa, UniProt P02550); assay: Displacement of 5.8 uM [3H]-oncodazole from homogeneous tubulin.
Method in brief: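 Equilibrium binding to soluble, homogeneous tubulin, measured by displacement of 5.8 μM [³H]oncodazole. IC50 (μM) is the concentration that displaces the label, given as mean ± SEM.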

Tubulin alpha chain, sequence (P02550 whole entry, looked up): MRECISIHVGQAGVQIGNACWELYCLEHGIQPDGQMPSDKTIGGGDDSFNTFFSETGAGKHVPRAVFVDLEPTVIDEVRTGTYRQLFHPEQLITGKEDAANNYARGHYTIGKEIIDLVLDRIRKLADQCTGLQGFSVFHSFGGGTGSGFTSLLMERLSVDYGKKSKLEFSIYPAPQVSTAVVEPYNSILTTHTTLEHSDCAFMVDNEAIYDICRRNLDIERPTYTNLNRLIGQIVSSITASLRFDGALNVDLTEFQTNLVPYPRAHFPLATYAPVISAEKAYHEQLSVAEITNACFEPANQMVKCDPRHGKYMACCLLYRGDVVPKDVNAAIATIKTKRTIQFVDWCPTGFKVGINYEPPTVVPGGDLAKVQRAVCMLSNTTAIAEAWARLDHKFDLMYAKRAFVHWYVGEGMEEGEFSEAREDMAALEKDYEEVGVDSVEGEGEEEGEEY

In the case of COC(=O)Nc1nc2cc(C(=O)c3sccc3C)ccc2[nH]1, the IC50 [1] is reported as 2 µM, the MTD [2] is reported as greater than 320 mg/kg and the ILS [3] is reported as less than 25%.

For CCOC(=O)Cc1csc(C(=O)c2ccc3[nH]c(NC(=O)OC)nc3c2)c1, the IC50 [1] was 0.02 µM, the MTD [2] was 80 mg/kg and the ILS [4] was 55%. The ILS [5] was 55% and the IC50 [6] was 0.88 µM.

With COC(=O)Nc1nc2cc(C(=O)c3cc(C)cs3)ccc2[nH]1 the IC50 [1] was 0.1 µM, the MTD [2] was 80 mg/kg and the ILS [4] was 95%. For the same compound, the IC50 [6] was 17.6 µM.

COC(=O)Nc1nc2cc(C(=O)c3cc(C(=O)C(F)(F)F)cs3)ccc2[nH]1 was tested, and the IC50 [1] was 0.14 µM and the IC50 [6] was 16 µM.

With COC(=O)Nc1nc2cc(C(=O)c3cccs3)ccc2[nH]1 [NOCODAZOLE] the IC50 [1] was 0.1 µM, the MTD [2] was 80 mg/kg and the ILS [4] was 75%. It also gave an IC50 [6] of 5.7 µM.

For COC(=O)Nc1nc2cc(C(=O)c3cc(CC(=O)OC(C)(C)C)cs3)ccc2[nH]1, the IC50 [1] was 0.07 µM, the MTD [2] was 160 mg/kg and the ILS [4] was 105%. For the same compound, the IC50 [6] was 7.5 µM.

In the case of COC(=O)Nc1nc2ccc(C(=O)c3cc(COC(=O)c4ccccc4)cs3)cc2[nH]1, the IC50 [6] is reported as 1.95 µM.

COC(=O)Nc1nc2cc(C(=O)c3cc(CO)cs3)ccc2[nH]1 gave an IC50 [1] of 1.8 µM and an IC50 [6] of 22 µM.

Compound COC(=O)Nc1nc2ccc(C(=O)c3cccs3)cc2n1C [NOCODOZOLE] has an IC50 [1] of 40 µM, an MTD [2] greater than 320 mg/kg and an ILS [3] of less than 25%.

For COC(=O)N(C)c1nc2cc(C(=O)c3cccs3)ccc2[nH]1, the IC50 [1] was 50 µM, the MTD [2] was 40 mg/kg and the ILS [3] was less than 25%.

With COC(=O)Nc1nc2cc(C(=O)c3cccs3)ccc2n1CCCCN the IC50 [1] was 30 µM, the MTD [2] was 80 mg/kg and the ILS [3] was less than 25%.

Work on CC(C)OC(=O)Nc1nc2cc(C(=O)c3cccs3)ccc2[nH]1 yielded an IC50 [1] of 0.2 µM, an MTD [2] of 320 mg/kg and an ILS [4] of 45%. The ILS [5] was 30% and the IC50 [6] was 14 µM.

Work on CCCOC(=O)Nc1nc2cc(C(=O)c3cccs3)ccc2[nH]1 yielded an IC50 [1] of 0.5 µM, an MTD [2] greater than 320 mg/kg and an ILS [3] of less than 25%.

In the case of COC(=O)Nc1nc2c(C)cc(C(=O)c3cccs3)cc2[nH]1, the IC50 [1] is reported as 0.06 µM, the MTD [2] is reported as 30 mg/kg and the ILS [4] is reported as 45%. For the same compound, the ILS [5] was 50% and the IC50 [6] was 0.86 µM.

COC(=O)Cc1csc(C(=O)c2ccc3[nH]c(NC(=O)OC)nc3c2)c1 showed an IC50 [1] of 0.04 µM, an MTD [2] of 30 mg/kg and an ILS [4] of 65%. It also gave an IC50 [6] of 5 µM.

Compound COC(=O)Nc1nc2cc(C(=O)c3cccs3)ccc2n1C has an IC50 [1] of 20 µM, an MTD [2] of 160 mg/kg and an ILS [3] of less than 25%.

COC(=O)Nc1nc2cc(C(=O)c3cccs3)ccc2n1CCN gave an IC50 [1] of 30 µM, an MTD [2] of 80 mg/kg and an ILS [3] of less than 25%.

COC(=O)Nc1nc2cc(C(=O)c3cc(CN)cs3)ccc2[nH]1 showed an IC50 [1] of 2 µM, an MTD [2] of 20 mg/kg and an ILS [3] of less than 25%. For the same compound, the IC50 [6] was 120 µM.

COC(=O)Nc1nc2cc(C(=O)c3cc(CC#N)cs3)ccc2[nH]1 showed an IC50 [1] of 0.02 µM, an MTD [2] of 160 mg/kg and an ILS [4] of 80%. For the same compound, the ILS [5] was 80% and the IC50 [6] was 2.9 µM.

COC(=O)Nc1nc2ccc(C(=O)c3cc(C([N+]#N)C(F)(F)F)cs3)cc2[nH]1 (centres undefined) showed an IC50 [1] of 0.14 µM and an IC50 [6] of 8.3 µM.

In the case of COC(=O)Nc1nc2cc(C(=O)c3cc(CC(=O)OCc4ccccc4)cs3)ccc2[nH]1, the IC50 [6] is reported as 5.2 µM.

For COC(=O)Nc1nc2cc(C(=O)c3cccs3)ccc2n1CCNC(=O)OCc1ccccc1, the IC50 [1] was 20 µM.

In the case of COC(=O)Nc1nc2c(C)c(C(=O)c3cccs3)ccc2[nH]1, the IC50 [1] is reported as 4 µM, the MTD [2] is reported as 40 mg/kg and the ILS [3] is reported as less than 25%. For the same compound, the IC50 [6] was 106 µM.

COC(=O)Nc1nc2cc(C(=O)c3cccs3)c(C)cc2[nH]1 showed an IC50 [1] of 8 µM, an MTD [2] greater than 320 mg/kg and an ILS [3] of less than 25%.

COC(=O)Nc1nc2cc(C(=O)c3cc(CC(=O)O)cs3)ccc2[nH]1 was tested, and the IC50 [1] was 2 µM, the MTD [2] was 80 mg/kg and the ILS [3] was less than 25%. It also gave an IC50 [6] of 442 µM.

In the case of COC(=O)Nc1nc2cc(C(=O)c3cc(CNC(=O)OC(C)(C)C)cs3)ccc2[nH]1, the IC50 [1] is reported as 0.5 µM, the MTD [2] is reported as 160 mg/kg and the ILS [3] is reported as less than 25%. For the same compound, the IC50 [6] was 23.3 µM.

With CCOC(=O)Nc1nc2cc(C(=O)c3cccs3)ccc2[nH]1 the IC50 [1] was 0.2 µM, the MTD [2] was 160 mg/kg and the ILS [3] was less than 25%.

COC(=O)Nc1nc2cc(C(=O)c3ccc(C)s3)ccc2[nH]1 gave an IC50 [1] of 10 µM, an MTD [2] of 160 mg/kg and an ILS [3] of less than 25%.

COC(=O)Nc1nc2cc(C(=O)c3cc(CC(=O)NCCN)cs3)ccc2[nH]1 showed an IC50 [1] greater than 70 µM, an MTD [2] of 80 mg/kg and an ILS [3] of less than 25%.
